PubChem BioAssay AID652287 (Sanford-Burnham Center for Chemical Genomics, 2013)
Several values for one entry are separate records, joined by “and”; a condition that tells them apart may be missing. Equal entries are not always repeated. Activity calls are given as the source filed them.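 Rule for the calls: active = compounds with IC50 of 20 µM or lower; inactive = the rest.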

Target: Fatty acid synthase (Homo sapiens) (UniProt P49327)
Test: inhibition of FAS-TE enzyme activity – biochemical, endpoint fluorescence, OMFH substrate, round 2, powder samples, SAR follow-up (AID 652287)
Settings: recombinant FAS-TE, OMFH fluorogenic substrate
In short: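 Read-out basis: Fluorescence of released enzymatic product, across compound doses | System: FAS-TE enzyme | Amount: 0.9 µM FAS-TE enzyme, final | Times: Enzyme reaction 60 min at room temperature | Doses: Dose-response series, 5.5% DMSO final | Detection: Fluorescence endpoint, Ex 480 nm, Em 540 nm | Reagent: OMFH fluorogenic substrate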

Chain of Fatty acid synthase (Homo sapiens) (P49327 whole entry, looked up): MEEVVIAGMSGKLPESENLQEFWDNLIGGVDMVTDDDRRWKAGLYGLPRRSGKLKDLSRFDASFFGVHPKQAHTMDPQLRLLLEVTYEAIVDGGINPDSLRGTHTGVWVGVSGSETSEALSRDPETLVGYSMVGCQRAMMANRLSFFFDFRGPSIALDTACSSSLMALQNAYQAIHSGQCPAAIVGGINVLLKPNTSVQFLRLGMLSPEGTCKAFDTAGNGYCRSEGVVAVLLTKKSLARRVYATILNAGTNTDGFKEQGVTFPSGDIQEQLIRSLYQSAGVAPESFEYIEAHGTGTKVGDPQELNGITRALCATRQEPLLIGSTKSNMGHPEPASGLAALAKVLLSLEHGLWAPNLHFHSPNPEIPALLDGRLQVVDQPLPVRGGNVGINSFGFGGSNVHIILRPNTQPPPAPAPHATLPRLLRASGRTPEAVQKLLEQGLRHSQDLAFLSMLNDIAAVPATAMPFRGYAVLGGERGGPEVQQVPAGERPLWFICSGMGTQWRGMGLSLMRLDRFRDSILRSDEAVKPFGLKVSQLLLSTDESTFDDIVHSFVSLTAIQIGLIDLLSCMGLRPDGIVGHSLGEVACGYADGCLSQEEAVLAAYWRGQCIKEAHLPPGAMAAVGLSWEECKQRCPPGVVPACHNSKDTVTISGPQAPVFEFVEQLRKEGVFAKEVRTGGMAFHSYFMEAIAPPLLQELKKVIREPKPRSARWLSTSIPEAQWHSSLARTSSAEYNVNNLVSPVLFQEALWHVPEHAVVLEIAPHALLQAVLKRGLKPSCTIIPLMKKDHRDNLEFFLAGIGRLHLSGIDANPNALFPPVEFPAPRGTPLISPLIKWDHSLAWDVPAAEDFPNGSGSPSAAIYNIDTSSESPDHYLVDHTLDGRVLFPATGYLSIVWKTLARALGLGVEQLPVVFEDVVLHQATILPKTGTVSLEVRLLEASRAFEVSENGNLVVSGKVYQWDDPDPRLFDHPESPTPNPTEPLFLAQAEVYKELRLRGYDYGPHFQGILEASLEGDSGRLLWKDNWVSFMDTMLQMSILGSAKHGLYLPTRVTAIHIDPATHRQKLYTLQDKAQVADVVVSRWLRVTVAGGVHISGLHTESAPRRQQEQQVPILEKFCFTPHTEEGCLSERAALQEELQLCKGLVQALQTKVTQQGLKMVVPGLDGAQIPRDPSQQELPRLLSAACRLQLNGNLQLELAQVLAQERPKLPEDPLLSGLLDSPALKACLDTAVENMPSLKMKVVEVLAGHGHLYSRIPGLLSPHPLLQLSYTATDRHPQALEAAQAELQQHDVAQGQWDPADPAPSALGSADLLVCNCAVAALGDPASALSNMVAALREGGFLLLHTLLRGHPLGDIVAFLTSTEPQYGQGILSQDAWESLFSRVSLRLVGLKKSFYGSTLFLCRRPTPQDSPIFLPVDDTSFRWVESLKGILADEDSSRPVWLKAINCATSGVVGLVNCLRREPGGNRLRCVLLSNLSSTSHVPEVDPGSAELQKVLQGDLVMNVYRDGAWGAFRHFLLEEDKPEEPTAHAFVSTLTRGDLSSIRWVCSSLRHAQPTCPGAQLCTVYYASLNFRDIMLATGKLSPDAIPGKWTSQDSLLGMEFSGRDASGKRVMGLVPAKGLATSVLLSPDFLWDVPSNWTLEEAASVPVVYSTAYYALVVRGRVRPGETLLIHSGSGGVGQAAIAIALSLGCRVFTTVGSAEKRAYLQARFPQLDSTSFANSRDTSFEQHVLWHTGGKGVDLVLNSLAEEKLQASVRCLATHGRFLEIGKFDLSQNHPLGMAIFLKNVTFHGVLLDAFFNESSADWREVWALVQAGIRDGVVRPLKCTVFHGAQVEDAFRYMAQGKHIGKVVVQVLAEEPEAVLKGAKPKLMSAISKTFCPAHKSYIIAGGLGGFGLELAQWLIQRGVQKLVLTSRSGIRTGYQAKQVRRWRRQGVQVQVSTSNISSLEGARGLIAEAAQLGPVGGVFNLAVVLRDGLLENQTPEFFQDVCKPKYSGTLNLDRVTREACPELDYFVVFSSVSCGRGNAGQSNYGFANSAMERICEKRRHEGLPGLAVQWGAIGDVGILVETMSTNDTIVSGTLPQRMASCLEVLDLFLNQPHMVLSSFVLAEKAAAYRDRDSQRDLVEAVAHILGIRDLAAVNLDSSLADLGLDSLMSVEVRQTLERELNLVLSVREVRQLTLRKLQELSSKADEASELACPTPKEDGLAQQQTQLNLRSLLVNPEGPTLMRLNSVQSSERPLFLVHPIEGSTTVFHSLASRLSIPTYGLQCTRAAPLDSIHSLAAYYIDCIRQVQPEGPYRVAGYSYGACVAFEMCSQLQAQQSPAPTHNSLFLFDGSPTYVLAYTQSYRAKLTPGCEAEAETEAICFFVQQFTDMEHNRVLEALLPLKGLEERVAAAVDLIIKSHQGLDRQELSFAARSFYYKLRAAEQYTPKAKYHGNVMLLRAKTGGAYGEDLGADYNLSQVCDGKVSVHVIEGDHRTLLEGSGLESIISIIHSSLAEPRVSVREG

| SMILES | IC50 |
| --- | --- |
| CCCCCCC(=O)Nc1nc(-c2ccc(S(=O)(=O)N3CCCCC3C)cc2)cs1 (stereo not drawn) | 4320 nM |
| CCCCCC(=O)Nc1nc(-c2ccc(S(=O)(=O)N3CCC(C)CC3)cc2)cs1 | 745 nM |
| CC(C)CC(=O)Nc1nc(-c2ccc(S(=O)(=O)N3CCC(C)CC3)cc2)cs1 | inactive |
| CCCCCCC(=O)Nc1nc(-c2ccc(S(=O)(=O)N3CCC(C)CC3)cc2)cs1 | 4470 nM |
| CCCCC(=O)Nc1nc(-c2ccc(S(=O)(=O)N3CCOCC3)cc2)cs1 | 204 nM |
| CC(C)CC(=O)Nc1nc(-c2ccc(S(=O)(=O)N3CCCC3)cc2)cs1 | 1640 nM |
| CCC(CC)C(=O)Nc1nc(-c2ccc(S(=O)(=O)N3CCC(C)CC3)cc2)cs1 | 1830 nM |
| CCC(CC)C(=O)Nc1nc(-c2ccc(S(=O)(=O)N(CC)CC)cc2)cs1 | 328 nM |
| Cn1c(SCC(=O)Nc2ncc(C(F)(F)F)cc2Cl)nnc1-c1ccc(Cl)cc1 | 686 nM |
| CCCCC(=O)Nc1nc(-c2ccc(S(=O)(=O)N3CCCCC3C)cc2)cs1 (stereo not drawn) | 382 nM |
| CCC(C)C(=O)Nc1nc(-c2ccc(S(=O)(=O)N(CC)CC)cc2)cs1 (stereo not drawn) | 1130 nM and 154 nM |
| CCC(C)C(=O)Nc1nc(-c2ccc(S(=O)(=O)N3CCC(C)CC3)cc2)cs1 (stereo not drawn) | 409 nM |
| CCCCCCC(=O)Nc1nc(-c2ccc(S(=O)(=O)N3CCCC3)cc2)cs1 | 846 nM |
| CCCCCC(=O)Nc1nc(-c2ccc(S(=O)(=O)N(CC)CC)cc2)cs1 | 196 nM |
| CCC(CC)C(=O)Nc1nc(-c2ccc(S(=O)(=O)N3CCCC3)cc2)cs1 | 257 nM |
| CCCCCC(=O)Nc1nc(-c2ccc(S(=O)(=O)N3CCCCC3C)cc2)cs1 (stereo not drawn) | 580 nM |
| CN(Cc1ccc(C(C)(C)C)cc1)C(=O)Cc1ccc(S(=O)(=O)N2CCOCC2)s1 | 343 nM |
| CCCCCCC(=O)Nc1nc(-c2ccc(S(=O)(=O)N(CC)CC)cc2)cs1 | 1390 nM |
| CCCCCC(=O)Nc1nc(-c2ccc(S(=O)(=O)N3CCCC3)cc2)cs1 | 141 nM |
| CCC(C)C(=O)Nc1nc(-c2ccc(S(=O)(=O)N3CCCCC3C)cc2)cs1 (stereo not drawn) | 285 nM |
| CCCCCCCCCCC[C@H](C[C@@H]1OC(=O)[C@H]1CCCCCC)OC(=O)[C@@H](NC=O)C(C)C | 107 nM |
| CCC(C)C(=O)Nc1nc(-c2ccc(S(=O)(=O)N3CCCC3)cc2)cs1 (stereo not drawn) | 145 nM |
| CC1CCN(S(=O)(=O)c2ccc(-c3csc(NC(=O)C(C)C)n3)cc2)CC1 | 511 nM |
